Activity calls are given as the source filed them. The calls are words filed in the database; no cut-off is given here.
Experiments:
[1] = target: Trace amine-associated receptor 1 (Mus musculus, UniProt Q923Y8); assay: Agonist activity at mouse TAAR1 expressed in HEK293 cells coexpressing cAMP BRET biosensor assessed as induction of CAMP production after 20 mins by bioluminescence resonance energy transfer assay; format: functional, cell-based
Outline: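 HEK-293 cells transiently transfected with mTAAR1 (or empty vector as control) plus EPAC cAMP BRET biosensor. Read started immediately after agonist addition, continuing ~20 min. IBMX 200 μM final present throughout. Initial screen at 10 μM; actives then run as dose-response. Emission read in 465−505 and 515−555 nm windows, acceptor/donor ratio taken. EC50 from nonlinear one-site fit; 4−6 independent experiments, mean ± SEM.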

[2] = target: Trace amine-associated receptor 1 (Mus musculus) (UniProt Q923Y8); assay: Agonist activity at mouse TAAR1 expressed in HEK293 cells coexpressing cAMP BRET biosensor assessed as induction of CAMP production after 20 mins by bioluminescence resonance energy transfer assay relative to control; format: functional, cell-based
Outline: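 Transient co-transfection of HEK-293 cells with mTAAR1 and the EPAC cAMP BRET biosensor; empty vector as control. Assayed with IBMX at 200 μM final. Screened at 10 μM, then dose-response on actives. Read-out is the acceptor/donor ratio from the 465−505 and 515−555 nm windows; time courses read for about 20 min after agonist addition. EC50 from nonlinear regression (one site specific binding); 4−6 independent experiments, mean ± SEM.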

[3] = system: Heart; assay: Reduction in cardiac out put in male Wistar rat heart assessed as aortic and coronary flow after 30 mins by Cardiac perfusion technique; format: functional, tissue-based; conditions: 0.5 h
Outline: (§1)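 Male Wistar rats (275−300 g) were anesthetized with ether/air and given 1000 U heparin iv (femoral vein). The heart was excised and perfused as a working heart (atrial 20 cm, aortic 100 cm cannulae). After 5 min equilibration, it was perfused 60 min with buffer containing DMSO vehicle or escalating doses in DMSO. Cardiac output = aortic + coronary flow. 30-min values are expressed as % of baseline. IC50 from sigmoidal nonlinear regression; 3−7 hearts per group, mean ± SE.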

[4] = system: Mus musculus; assay: Induction of plasma glucose level in fasted CD1 mouse at 1.32 ug/kg, ip after 15 mins glucorefractometry relative to T0AM; format: functional, organism-based
Outline: (§2)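 Male CD-1 mice were fasted 4 h (8 to 12 h) and given a single ip dose (1.32, 4 or 11 μg·kg−1) or saline; n = 10 per group. Tail-vein blood glucose was read by glucorefractometer 15 min after injection. One-way ANOVA with Student−Newman−Keuls post hoc test, P < 0.05; mean ± SEM.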

[5] = system: Mus musculus; assay: Induction of plasma glucose level in fasted CD1 mouse at 4 ug/kg, ip after 15 mins glucorefractometry relative to T1AM; format: functional, organism-based; outline: as §2
[6] = system: Heart; assay: Reduction in cardiac out put in male Wistar rat heart assessed as aortic and coronary flow at 20 to 40 uM after 30 mins by Cardiac perfusion technique; format: functional, tissue-based; outline: as §1
[7] = system: Heart; assay: Reduction in cardiac out put in male Wistar rat heart assessed as aortic and coronary flow at 40 uM within 10 mins by Cardiac perfusion technique relative to control; format: functional
[8] = system: Heart; assay: Reduction in cardiac out put in male Wistar rat heart assessed as aortic and coronary flow measured as rate of duration of experiment at 40 uM by Cardiac perfusion technique; format: functional

Sequence of Trace amine-associated receptor 1 (Mus musculus) (Q923Y8 whole entry): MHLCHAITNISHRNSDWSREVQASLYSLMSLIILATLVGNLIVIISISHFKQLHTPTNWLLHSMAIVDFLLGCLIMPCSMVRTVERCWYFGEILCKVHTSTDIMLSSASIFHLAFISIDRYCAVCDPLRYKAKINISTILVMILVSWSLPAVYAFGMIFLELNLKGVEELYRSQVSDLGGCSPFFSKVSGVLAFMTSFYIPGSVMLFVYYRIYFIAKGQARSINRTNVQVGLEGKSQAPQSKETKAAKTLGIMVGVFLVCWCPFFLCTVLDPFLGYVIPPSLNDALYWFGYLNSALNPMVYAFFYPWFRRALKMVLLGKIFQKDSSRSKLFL
Sequence of Trace amine-associated receptor 1 (Q923Y8 whole entry): as above

In the case of `NCCc1ccccc1` [PHENETHYLAMINE], the EC50 [1] is reported as 0.138 µM.

In the case of `NCCOc1ccc(Cc2ccc(N)cc2)cc1`, the Emax [2] is reported as 40%, the IC50 [3] is reported as 34 µM and the Activity [4] is reported as “inactive”. For the same compound, the EC50 [1] was 1.7 µM.

In the case of `NCCOc1ccc(Cc2ccc(O)cc2)cc1`, the Emax [2] is reported as 80% and the EC50 [1] is reported as 2.2 µM.

For `Cc1cc(OCCN)ccc1Cc1ccc(N)cc1`, the Emax [2] was 75%, the IC50 [3] was 30 µM and the Activity [5] was “Active”. The inhibition [6] was “Active”, the inhibition at 40 µM [7] was 60% and the EC50 [1] was 0.24 µM. The Time [8] was 1 h.

For `NCCc1ccc(Oc2ccc(O)cc2)c(I)c1`, the IC50 [3] was 27 µM and the EC50 [1] was 0.189 µM.

In the case of `Cc1cc(OCC(=O)O)ccc1Cc1ccc(N)cc1`, the IC50 [3] is reported as 30 µM and the Activity [4] is reported as “Active”.

With `Nc1ccc(Cc2ccc(OCC(=O)O)cc2)cc1` the IC50 [3] was 30 µM and the Activity [4] was “inactive”.

In the case of `NCCc1ccc(Cc2ccc(N)cc2)cc1`, the Emax [2] is reported as 100% and the EC50 [1] is reported as 0.8 µM.

From ChEMBL document CHEMBL3580610, “Design, Synthesis, and Evaluation of Thyronamine Analogues as Novel Potent Mouse Trace Amine Associated Receptor 1 (mTAAR1) Agonists” (J Med Chem, 2015)
